# Like-named read-outs stand apart in the source and are kept apart here.
# Tests used:
# Type in all cases: cell-based, human
# A549 cells [1] = tested on: A549 cells
# Method in brief: (§1)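 Human cells (A549 lung cancer, RPE-1 non-cancerous epithelial) were incubated with test compound for 4 h, the medium was replaced, and the cells were either irradiated or kept dark, then incubated a further 48 h. Viability was read by resazurin. Irradiation was 510 nm for 10 min (non-extended BODIPYs) or 645 nm (extended BODIPYs). IC50 was found dark and irradiated. […]. PPIX was the positive control.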
# RPE-1 cells = tested on: RPE-1 cells
# Method in brief: as §1
# A549 cells [2] = assay: Intracellular total ROS generation, DCFH trap, A549 cells; conditions: A549, 5 μM, 645 nm for 1 h
# Method in brief: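 A549 cells were loaded with the total-ROS trap dichlorodihydrofluorescein (DCFH) and test compound, then irradiated at 645 nm for 1 h at 37 °C. The trap's fluorescence gave intracellular ROS generation. DCFH alone was the control.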
# [3] = read-out: IC50 upon 645 nm irradiation, 645 nm for 1 h (9.00 J/cm2)
smiles,measurement,setting,value
C=CC1=C(C)c2cc3[nH]c(cc4nc(cc5[nH]c(cc1n2)c(C)c5CCC(=O)O)C(CCC(=O)O)=C4C)c(C)c3C=C [PPIX],Phototoxicity index,A549 cells [1]; 510 nm for 10 min,220 ± 30
same,Phototoxicity index,A549 cells [1]; 645 nm for 1 h,111 ± 4
same,IC50,A549 cells [1]; [3],900 ± 30 nM
same,Phototoxicity index,RPE-1 cells; 510 nm for 10 min,350 ± 120
same,Phototoxicity index,RPE-1 cells; 645 nm for 1 h,360 ± 160
same,IC50,"RPE-1 cells; read-out: IC50 in the dark, dark, Table 3 (645 nm series)",> 100000 nM
same,IC50,"RPE-1 cells; read-out: IC50 upon 510 nm irradiation, 510 nm for 10 min (2.44 J/cm2)",300 ± 100 nM
same,IC50,RPE-1 cells; [3],300 ± 100 nM
same,Intracellular ROS generation,A549 cells [2],elevated above control
